How the values were obtained:
Plasmodium berghei [1] = assay: Antiplasmodial activity against Plasmodium berghei ANKA infected in Swiss mouse assessed as parasitemia at 90 mg/kg, ip measured on day 60 postinfection; type: functional; details: route intraperitoneal
Summary of the method: (§1)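 Male Swiss mice (5–6 weeks) infected i.p. with 10^7 P. berghei ANKA-parasitized erythrocytes taken from passage BALB/c mice and diluted in citrate-phosphate-dextrose. At 64 h (3–5% parasitemia confirmed by thin film), piperaquine phosphate was given once i.p. at 90 mg/kg in 50% glycerol/30% isotonic phosphate buffer pH 7.1/20% polysorbate 80. Parasitemia was read from May-Grunwald Giemsa tail-blood smears (mean ± SD) and tracked from dosing (day 0).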

Plasmodium berghei [2] = assay: Antiplasmodial activity against Plasmodium berghei ANKA infected in Swiss mouse assessed as median survival time at 90 mg/kg, ip administered 5 days after infection; type: functional; details: route intraperitoneal
Summary of the method: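 Naive male Swiss mice (5 weeks, n = 5 per donor) inoculated i.p. with 200 µl of a 1:5 dilution of saline-washed, buffy-coat-depleted red cells from PQP-treated infected donor mice (<105 parasites). Five days later three mice per cohort received single i.p. 90 mg/kg PQP in glycerol/phosphate buffer pH 7.1/polysorbate 80; two left untreated. Parasitemia by Giemsa thin films twice daily; median survival recorded.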

[3] = Plasma concentration in Swiss mouse infected with Plasmodium berghei ANKA at 90 mg/kg, ip after 25 days; type: ADME, organism-based; set-up: dose 90 mg/kg, route intraperitoneal
Summary of the method: (§2)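 Infected Swiss mice (n = 4) were dosed with 90 mg/kg piperaquine phosphate i.p. at day 0. Plasma was taken by cardiac puncture, centrifuged at 3,000 x g for 5 min and stored at –80°C. Drug was measured by a validated HPLC assay (LOQ 1.6 µg/liter, LOD 0.7 µg/liter, CV <12%). Values are mean ± SD.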

Plasmodium berghei [4] = assay: Antiplasmodial activity against Plasmodium berghei ANKA infected in Swiss mouse assessed as parasitemia at 90 mg/kg, ip measured on day 25 postinfection; type: functional; details: route intraperitoneal; summary of the method: as §1
Plasmodium berghei [5] = assay: Antiplasmodial activity against Plasmodium berghei ANKA infected in Swiss mouse assessed as parasitemia at 90 mg/kg, ip measured on day 90 postinfection; type: functional; details: route intraperitoneal; summary of the method: as §1
Plasmodium berghei [6] = assay: Antiplasmodial activity against Plasmodium berghei ANKA infected in Swiss mouse assessed as parasitemia at 90 mg/kg, ip measured on day 40 postinfection; type: functional; details: route intraperitoneal; summary of the method: as §1
Plasmodium berghei [7] = assay: Antiplasmodial activity against Plasmodium berghei ANKA infected in Swiss mouse assessed as parasitemia at 90 mg/kg, ip administered 5 days after infection measured up to 25 days; type: functional; details: route intraperitoneal
Summary of the method: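 Donor blood from previously infected, treated mice was taken by cardiac puncture and the red cells washed three times in 0.9% NaCl. A 1:5 dilution (<10^5 parasites) was given i.p. to naive male mice (5 weeks; n = 5 per donor). Five days later, three mice per group received a single 90 mg/kg i.p. dose of piperaquine phosphate and two stayed untreated. Giemsa smears were read twice daily.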

[8] = Plasma concentration in Swiss mouse infected with Plasmodium berghei ANKA at 90 mg/kg, ip after 60 days; type: ADME, organism-based; set-up: dose 90 mg/kg, route intraperitoneal; summary of the method: as §2
Plasmodium berghei [9] = assay: Antiplasmodial activity against Plasmodium berghei ANKA infected in Swiss mouse assessed as assessed as time required for parasite recrudescence at 90 mg/kg, ip; type: functional; details: route intraperitoneal
[10] = Plasma concentration in Swiss mouse infected with Plasmodium berghei ANKA at 90 mg/kg, ip after 40 days; type: ADME, organism-based; set-up: dose 90 mg/kg, route intraperitoneal; summary of the method: as §2
Plasmodium berghei [11] = assay: Antiplasmodial activity against Plasmodium berghei ANKA infected in Swiss mouse assessed as parasitemia at 90 mg/kg, ip measured on day 13 postinfection; type: functional; details: route intraperitoneal; summary of the method: as §1

Clc1ccc2c(N3CCN(CCCN4CCN(c5ccnc6cc(Cl)ccc56)CC4)CC3)ccnc2c1.O=P(O)(O)O [PIPERAQUINE PHOSPHATE]
Activity (Plasmodium berghei [1]): 0.3%
MST (Plasmodium berghei [2]): 19 days
concentration at 600 h [3]: 15 ng/mL
Activity (Plasmodium berghei [4]): <0.015%
Activity (Plasmodium berghei [5]): 0.9%
Activity (Plasmodium berghei [6]): 0.1%
Activity (Plasmodium berghei [7]): 10%
concentration at 1440 h [8]: 2 ng/mL
Time (Plasmodium berghei [9]): 7 days
concentration at 960 h [10]: 11 ng/mL
Activity (Plasmodium berghei [11]): 1.32%

— ChEMBL document CHEMBL1649496, “Piperaquine pharmacodynamics and parasite viability in a murine malaria model” (Antimicrob Agents Chemother, 2009)
